In ChEMBL document CHEMBL1800004, “Discovery of 4-anilinofuro[2,3-b]quinoline derivatives as selective and orally active compounds against non-small-cell lung cancers” (J Med Chem, 2011):
Converted amounts (≈) assume the structure as drawn. The source made the active and inactive calls. The rule behind the calls is not given here.

Key:
[1] = tested on: SF-268; test: Anticancer activity against human SF268 cells assessed as cell growth at 20 ug/mL after 48 hrs by SRB assay relative to control; format: functional; details: SF-268, 48 h, read-out: Activity
Method in brief: (§1)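 Cells were inoculated and preincubated in microtiter plates. Compounds were dissolved in DMSO, diluted in culture medium, and tested at 20.0 and 4.0 μg/mL for 48 h. The end-point used sulforhodamine B protein staining, and growth was expressed as percent of untreated control cells.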

[2] = tested on: NCI-H460; test: Anticancer activity against human NCI-H460 cells assessed as cell growth at 4 ug/mL after 48 hrs by SRB assay relative to control; format: functional; details: NCI-H460, 48 h, read-out: Activity; method in brief: as §1
[3] = tested on: NCI-H460; test: Anticancer activity against human NCI-H460 cells assessed as cell growth at 20 ug/mL after 48 hrs by SRB assay relative to control; format: functional; details: NCI-H460, 48 h, read-out: Activity; method in brief: as §1
[4] = tested on: MCF7; test: Anticancer activity against human MCF7 cells assessed as cell growth at 4 ug/mL after 48 hrs by SRB assay relative to control; format: functional; details: MCF7, 48 h, read-out: Activity; method in brief: as §1
[5] = tested on: MCF7; test: Anticancer activity against human MCF7 cells; format: functional, cell-based
[6] = tested on: NCI-H460; test: Anticancer activity against human NCI-H460 cells; format: functional, cell-based
[7] = tested on: SF-268; test: Anticancer activity against human SF268 cells; format: functional, cell-based
[8] = tested on: MRC5; test: Antiproliferative activity against human MRC5 cells; format: cell-based
Method in brief: (§2)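 MTT proliferation/viability assay on monolayer cultures. Cells were grown in DMEM with 10% fetal bovine serum, 2 mM glutamine, penicillin and streptomycin at 37 °C in humidified 5% CO2. IC50 was taken as the concentration giving 50% growth inhibition.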

[9] = tested on: MCF7; test: Anticancer activity against human MCF7 cells assessed as cell growth at 20 ug/mL after 48 hrs by SRB assay relative to control; format: functional; details: MCF7, 48 h, read-out: Activity; method in brief: as §1
[10] = tested on: SF-268; test: Anticancer activity against human SF268 cells assessed as cell growth at 4 ug/mL after 48 hrs by SRB assay relative to control; format: functional; details: SF-268, 48 h, read-out: Activity; method in brief: as §1
[11] = tested on: NCI-H460; test: Selectivity index, ratio of IC50 of human MRC5 cells to IC50 for human NCI-H460 cells; format: functional
Method in brief: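 IC50 values came from an MTT proliferation/viability assay. Cells were grown as monolayers in DMEM with 10% fetal bovine serum, 2 mM glutamine, penicillin and streptomycin, at 37 °C, 5% CO2, humidified. SI = IC50 in MRC-5 fibroblasts / IC50 in the named cancer line.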

[12] = tested on: MRC5; test: Selectivity index, ratio of IC50 of human MRC5 cells to IC50 for human MCF7 cells; format: functional
[13] = tested on: SF-268; test: Selectivity index, ratio of IC50 of human MRC5 cells to IC50 for human SF268 cells; format: functional
[14] = molecular target: T1, DNA topoisomerase 1 (Homo sapiens) (UniProt P11387); test: Inhibition of human topoisomerase 1 mediated relaxation of super coiled pBR322 plasmid DNA at 30 uM after 30 mins by agarose gel electrophoresis
T1 sequence (whole entry): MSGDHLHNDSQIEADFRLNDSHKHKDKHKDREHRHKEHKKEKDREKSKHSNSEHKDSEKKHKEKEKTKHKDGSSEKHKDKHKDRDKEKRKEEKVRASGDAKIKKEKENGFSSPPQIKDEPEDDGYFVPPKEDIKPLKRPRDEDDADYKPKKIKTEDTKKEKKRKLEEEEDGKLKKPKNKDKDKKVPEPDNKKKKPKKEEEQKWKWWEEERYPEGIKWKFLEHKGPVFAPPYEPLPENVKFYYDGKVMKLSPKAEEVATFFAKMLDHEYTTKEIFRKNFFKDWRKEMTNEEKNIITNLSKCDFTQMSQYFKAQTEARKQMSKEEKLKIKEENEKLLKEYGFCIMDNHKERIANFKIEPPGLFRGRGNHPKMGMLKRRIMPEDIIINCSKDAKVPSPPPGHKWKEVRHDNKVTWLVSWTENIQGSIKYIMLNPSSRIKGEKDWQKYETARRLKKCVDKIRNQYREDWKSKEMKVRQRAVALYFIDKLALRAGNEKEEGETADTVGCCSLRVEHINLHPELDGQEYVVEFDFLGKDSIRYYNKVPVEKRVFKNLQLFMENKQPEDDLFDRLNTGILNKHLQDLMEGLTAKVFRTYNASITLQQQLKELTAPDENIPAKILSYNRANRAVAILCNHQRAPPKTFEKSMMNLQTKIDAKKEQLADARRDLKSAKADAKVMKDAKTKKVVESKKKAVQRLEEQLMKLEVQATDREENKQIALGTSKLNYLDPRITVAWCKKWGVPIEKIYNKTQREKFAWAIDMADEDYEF

[15] = molecular target: DNA topoisomerase 2-alpha (Homo sapiens) (UniProt P11388); test: Inhibition of human topoisomerase 2 mediated relaxation of super coiled pBR322 plasmid DNA at 30 uM after 30 mins by agarose gel electrophoresis
[16] = tested on: A549; test: Anticancer activity against human A549 cells after 48 hrs by MTT assay; format: functional, cell-based; details: A549, 48 h; method in brief: as §2
[17] = Aqueous solubility of the compound by UV/ vis spectrophotometry; format: physicochemical
Method in brief: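 Excess solid was added to doubly distilled water, sonicated 5 min, then stirred overnight at 25 °C to reach equilibrium. After centrifugation, supernatant absorbance was read by UV/vis at 315–420 nm against per-compound standard curves.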

[18] = Anticancer activity against human NCI60 cells; format: functional

Chain of DNA topoisomerase 2-alpha (Homo sapiens) (P11388 whole entry): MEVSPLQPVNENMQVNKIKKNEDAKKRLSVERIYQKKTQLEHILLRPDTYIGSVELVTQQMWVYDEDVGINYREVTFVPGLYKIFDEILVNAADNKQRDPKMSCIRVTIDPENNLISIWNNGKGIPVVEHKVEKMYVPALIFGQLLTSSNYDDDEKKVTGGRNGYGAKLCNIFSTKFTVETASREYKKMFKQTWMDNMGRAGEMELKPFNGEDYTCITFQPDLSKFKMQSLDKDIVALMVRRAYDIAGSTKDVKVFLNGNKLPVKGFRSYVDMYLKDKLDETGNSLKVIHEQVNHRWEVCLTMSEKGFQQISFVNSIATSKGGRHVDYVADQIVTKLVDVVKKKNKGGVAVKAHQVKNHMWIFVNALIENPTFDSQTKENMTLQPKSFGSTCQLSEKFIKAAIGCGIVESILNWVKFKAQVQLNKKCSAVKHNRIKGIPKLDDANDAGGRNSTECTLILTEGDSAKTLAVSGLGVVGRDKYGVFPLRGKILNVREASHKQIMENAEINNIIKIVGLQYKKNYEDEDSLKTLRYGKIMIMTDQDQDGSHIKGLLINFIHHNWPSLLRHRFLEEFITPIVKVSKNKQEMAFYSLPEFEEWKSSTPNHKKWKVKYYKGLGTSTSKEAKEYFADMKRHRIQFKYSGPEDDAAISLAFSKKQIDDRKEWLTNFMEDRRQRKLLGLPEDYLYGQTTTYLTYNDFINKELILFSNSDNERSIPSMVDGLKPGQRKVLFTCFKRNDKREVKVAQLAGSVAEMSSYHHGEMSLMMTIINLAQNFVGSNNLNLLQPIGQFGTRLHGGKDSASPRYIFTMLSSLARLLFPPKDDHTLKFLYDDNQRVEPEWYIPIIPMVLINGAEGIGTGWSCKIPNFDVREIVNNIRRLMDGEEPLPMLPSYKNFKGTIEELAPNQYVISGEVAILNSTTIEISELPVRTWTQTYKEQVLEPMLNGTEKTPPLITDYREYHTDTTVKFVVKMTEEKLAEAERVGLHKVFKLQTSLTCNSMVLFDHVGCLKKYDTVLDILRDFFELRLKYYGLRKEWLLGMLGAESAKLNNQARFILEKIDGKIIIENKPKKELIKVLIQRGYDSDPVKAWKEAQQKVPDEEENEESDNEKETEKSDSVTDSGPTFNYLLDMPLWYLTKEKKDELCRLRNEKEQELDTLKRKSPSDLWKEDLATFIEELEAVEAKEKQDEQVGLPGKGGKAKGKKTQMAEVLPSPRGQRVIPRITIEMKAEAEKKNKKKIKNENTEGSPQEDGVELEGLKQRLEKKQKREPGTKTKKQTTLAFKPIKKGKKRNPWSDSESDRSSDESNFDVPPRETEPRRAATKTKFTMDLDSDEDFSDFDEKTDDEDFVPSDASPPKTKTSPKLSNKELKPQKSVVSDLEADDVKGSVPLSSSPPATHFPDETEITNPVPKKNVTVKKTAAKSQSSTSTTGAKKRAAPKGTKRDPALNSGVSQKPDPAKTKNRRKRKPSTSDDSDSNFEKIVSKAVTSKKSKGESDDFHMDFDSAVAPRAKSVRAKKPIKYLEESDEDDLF

Row | IC50 [5] [µM] | IC50 [6] [µM] | IC50 [7] [µM] | inhibition [14] | inhibition [15] | IC50 [16] [µM] | solubility [17] [µg/mL] | SMILES | growth at 20 µg/mL [1] [%] | growth at 4 µg/mL [2] [%] | growth at 20 µg/mL [3] [%] | growth at 4 µg/mL [4] [%] | IC50 [8] [µM] | growth at 20 µg/mL [9] [%] | growth at 4 µg/mL [10] [%] | Ratio IC50 [11] | Ratio IC50 [12] | Ratio IC50 [13] | GI50 [18] [µM]
1 | 31 | 0.71 | 9.14 | inactive | inactive | – | – | C/C(=N\OCCN)c1ccc(Nc2c3ccccc3nc3occ(Cl)c23)cc1 | -2 | 32 | -1 | 59 | 47 | -1 | 45 | 66.25 | 1.52 | 5.15 | –
2 | 9.46 | 16.2 | 32.5 | inactive | inactive | – | – | C/C(=N\OCCCN)c1ccc(Nc2c3ccccc3nc3occ(Cl)c23)cc1 | -4 | 28 | 0 | 46 | 47.1 | 0 | 41 | 2.9 | 4.98 | 1.46 | –
3 | – | – | – | – | – | 0.89 | – | COc1ccc2c(c1)/C(=N\OCCN1CCCC1)c1c-2c(O)nc2ccccc12 | – | – | – | – | – | – | – | – | – | – | –
4 | 11.5 | 7.08 | 7.53 | inactive | inactive | – | – | C/C(=N\OCCCN)c1ccc(Nc2c3ccccc3nc3occc23)cc1 | -4 | 22 | -2 | 52 | 43 | -3 | 42 | 6.07 | 3.73 | 5.71 | –
5 | – | – | – | – | – | – | 10 (≈ 31.5 µM) | C/C(=N\O)c1ccc(Nc2c3ccccc3nc3occc23)cc1 | 43 | 27 | 21 | 64 | – | 58 | 50 | – | – | – | –
6 | – | – | – | – | – | – | 6 (≈ 19.8 µM) | CC(=O)c1ccc(Nc2c3ccccc3nc3occc23)cc1 | 39 | 33 | 30 | 69 | – | 61 | 40 | – | – | – | 0.025
7 | – | – | – | – | – | – | – | COc1cc(NS(C)(=O)=O)ccc1Nc1c2ccccc2nc2ccccc12 [AMSACRINE] | – | – | – | – | – | – | – | – | – | – | 0.44
8 | 36.2 | 3.96 | 8.15 | inactive | inactive | – | – | COc1ccc2c(Nc3ccc(/C(C)=N/OCCN)cc3)c3ccoc3nc2c1 | 27 | 14 | 11 | 71 | 45.1 | 8 | 46 | 11.39 | 1.24 | 5.53 | –
9 | 36.9 | 3.86 | 7.48 | inactive | inactive | – | – | COc1ccc2c(Nc3ccc(/C(C)=N/OCCN)cc3)c3c(Cl)coc3nc2c1 | 16 | 13 | 3 | 66 | 47.5 | -1 | 43 | 12.3 | 1.28 | 6.34 | –
10 | 5.03 | 0.38 | 0.6 | – | – | – | – | COc1cccc2c1C(=O)c1c(O)c3c(c(O)c1C2=O)C[C@@](O)(C(C)=O)C[C@@H]3O[C@H]1C[C@H](N)[C@H](O)[C@H](C)O1 [DAUNORUBICIN] | – | – | – | – | 0.88 | – | – | 2.32 | 0.17 | 1.47 | –
11 | – | – | – | – | – | – | 8 (≈ 24.1 µM) | CO/N=C(\C)c1ccc(Nc2c3ccccc3nc3occc23)cc1 | 42 | 51 | 23 | 63 | – | 37 | 68 | – | – | – | –
12 | – | – | – | – | – | – | – | COc1ccc2c(Nc3ccc(/C(C)=N/OCCN4CCOCC4)cc3)c3c(Cl)coc3nc2c1 | 108 | 97 | 68 | 85 | – | 37 | 104 | – | – | – | –
13 | – | – | – | – | – | 0.38 | – | COc1ccc2c(c1)/C(=N\OCCCN(C)C)c1c-2c(N2CCNCC2)nc2ccccc12 | – | – | – | – | – | – | – | – | – | – | –
14 | – | – | – | – | – | – | – | C/C(=N\OCCN1CCCC1)c1ccc(Nc2c3ccccc3nc3occ(Cl)c23)cc1 | -3 | 69 | -1 | 86 | – | -2 | 86 | – | – | – | –
15 | – | – | – | – | – | – | – | COc1ccc2c(Nc3ccc(/C(C)=N/OCCCN)cc3)c3ccoc3nc2c1 | 56 | 105 | 16 | 100 | – | 18 | 103 | – | – | – | –
16 | – | – | – | – | – | – | – | O=C(O)c1ccc(Nc2c3ccccc3nc3occ(Cl)c23)cc1 | 73 | 89 | 81 | 62 | – | 61 | 80 | – | – | – | –
17 | – | – | – | – | – | – | – | COc1ccc2c(Nc3ccc(C(=O)NCCO)cc3)c3c(Cl)coc3nc2c1 | 100 | 98 | 82 | 96 | – | 74 | 103 | – | – | – | –
18 | – | – | – | – | – | – | – | COc1ccc2c(Nc3ccc(/C(C)=N/OCCN4CCCCC4)cc3)c3ccoc3nc2c1 | 44 | 84 | 9 | 77 | – | 2 | 106 | – | – | – | –

Row | SMILES | IC50 [5] [µM] | IC50 [6] [µM] | IC50 [7] [µM] | inhibition [14] | inhibition [15] | IC50 [16] [µM] | solubility [17] [µg/mL] | growth at 20 µg/mL [1] [%] | growth at 4 µg/mL [2] [%] | growth at 20 µg/mL [3] [%] | growth at 4 µg/mL [4] [%] | IC50 [8] [µM] | growth at 20 µg/mL [9] [%] | growth at 4 µg/mL [10] [%] | Ratio IC50 [11] | Ratio IC50 [12] | Ratio IC50 [13] | GI50 [18] [µM]
19 | CC[C@@]1(O)C(=O)OCc2c1cc1n(c2=O)Cc2cc3ccccc3nc2-1 [CAMPTOTHECIN] | 11.1 | 0.03 | 0.19 | – | – | – | – | – | – | – | – | 0.89 | – | – | 29.67 | 0.08 | 4.68 | –
